# Reference: ChEMBL document CHEMBL1255269 (Antimicrob Agents Chemother, 2008)
# Calls of active or inactive are those of the source. The rule behind the calls is not given here.
# Assays:
# [1] = Volume of distribution in pigeon at 30 mg/kg, iv by naive pooling approach; format: ADME, organism-based; design: dose 30 mg/kg, route intravenous; conditions: columba livia, in vivo
# In short: (§1)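 Crossover design, one week apart, 24 homing pigeons. […] Blood taken at 0.25–8 h, six samples per time point; plasma assayed by HPLC-UV (linear 0.05–20 μg/ml). Data fitted by naive pooling, iv biexponential and oral triexponential two-compartment models, plus nonlinear mixed-effects modelling; F derived from mean AUC0–∞.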
# [2] = Mean residence time in pigeon at 30 mg/kg, iv by naive pooling approach; format: ADME, organism-based; design: dose 30 mg/kg, route intravenous; conditions: columba livia, in vivo, read-out: Time; in short: as §1
# [3] = Half life at beta phase in pigeon at 30 mg/kg, iv by naive pooling approach; format: ADME, organism-based; design: dose 30 mg/kg, route intravenous; conditions: columba livia, in vivo; in short: as §1
# [4] = Half life at beta phase in pigeon at 30 mg/kg, po by naive pooling approach; format: ADME, organism-based; design: dose 30 mg/kg, route oral; conditions: columba livia, in vivo; in short: as §1
# [5] = Oral bioavailability in pigeon at 30 mg/kg, po by naive pooling approach; format: ADME, organism-based; conditions: columba livia, in vivo; in short: as §1
# [6] = Tmax in pigeon at 30 mg/kg, po by naive pooling approach; format: ADME, organism-based; design: dose 30 mg/kg, route oral; conditions: columba livia, in vivo; in short: as §1
# [7] = Cmax in pigeon at 30 mg/kg, po by naive pooling approach; format: ADME, organism-based; design: dose 30 mg/kg, route oral; conditions: columba livia, in vivo; in short: as §1
# [8] = Volume of distribution in central compartment in pigeon at 30 mg/kg, iv; format: ADME, organism-based; design: dose 30 mg/kg, route intravenous; conditions: columba livia, in vivo; in short: as §1
# [9] = Oral bioavailability in pigeon at 30 mg/kg, po; format: ADME, organism-based; conditions: columba livia, in vivo; in short: as §1
# [10] = Plasma protein binding in pigeon at 10 ug/ml; format: ADME, cell-free; conditions: columba livia, read-out: PPB (converted)
# In short: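 Ultrafiltration through a 30K membrane, free drug in the ultrafiltrate measured by HPLC. Bound drug taken as total minus free.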
# [11] = system: Salmonella typhimurium; experiment: Antimicrobial activity against Salmonella enterica subsp. enterica serovar Typhimurium PT99/DAB69 at 2 ug/ml after 16 hrs; format: functional
# In short: (§2)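 Killing curve in Mueller-Hinton broth inoculated with 5 × 10^5 CFU of the strain (grown in LB, 37°C, 16 h, static). […] Tenfold dilutions plated onto Mueller-Hinton agar at several time points after inoculation; the decrease in log10 CFU is read at 16 h.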
# [12] = system: Salmonella typhimurium; experiment: Antimicrobial activity against Salmonella enterica subsp. enterica serovar Typhimurium PT99/DAB69 at 4 ug/ml after 16 hrs; format: functional; in short: as §2
# [13] = system: Salmonella typhimurium; experiment: Antimicrobial activity against Salmonella enterica subsp. enterica serovar Typhimurium PT99/DAB69 in pigeon kidney assessed as decrease in bacterial count relative to untreated control; format: functional, organism-based
# In short: (§3)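 Homing pigeons, 10 per group, housed individually. Crop inoculation with 10^8 CFU in 1 ml PBS. […] Tissue CFU per gram counted by plating tenfold dilutions on brilliant green agar, with enrichment in buffered peptone water and tetrathionate broth if direct plating was negative.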
# [14] = system: Salmonella typhimurium; experiment: Antimicrobial activity against Salmonella enterica subsp. enterica serovar Typhimurium PT99/DAB69 in pigeon spleen assessed as decrease in bacterial count relative to untreated control; format: functional, organism-based; in short: as §3
# [15] = system: Columba livia; experiment: Drug uptake in Salmonella enterica subsp. enterica serovar Typhimurium PT99/DAB69 infected pigeon at 26 to 45 mg/kg; format: ADME, organism-based; design: dose 26-45 mg/kg; conditions: in vivo
# [16] = in vivo; conditions: columba livia, plasma, iv, 30 mg/kg
# [17] = in vivo; conditions: columba livia, plasma, po, 30 mg/kg
# [18] = in vivo; conditions: columba livia, plasma, iv, 30 mg/kg; remark: listed apart in the source
# [19] = in vivo; conditions: columba livia, plasma, po, 30 mg/kg; remark: listed apart in the source
compound,measurement,setting,value
CS(=O)(=O)c1ccc([C@@H](O)[C@@H](CF)NC(=O)C(Cl)Cl)cc1 [FLORFENICOL],Vd,[1],2.02 L/kg
same,MRT,[2],1.43 h
same,half-life,[3],1.73 h
same,half-life,[4],2.69 h
same,bioavailability,[5],58.5%
same,Tmax,[6],0.69 h
same,Cmax,[7],5.1 µg/mL
same,Vd,[8],0.88 L/kg
same,bioavailability,[9],60%
same,fraction unbound at 10 ug/ml,[10],0.288
same,log10cfu,[11],1
same,log10cfu,[12],2
same,Activity,[13],inactive
same,Activity,[14],inactive
same,Drug uptake,[15],35 mg/kg
same,AUC(0-inf),[16],21.3 µg·h/mL
same,AUC(0-inf),[17],12.5 µg·h/mL
same,AUC(0-inf),[18],22.7 µg·h/mL
same,AUC(0-inf),[19],13.1 µg·h/mL
